Test results taken from ChEMBL document CHEMBL5620402, “Development of submicromolar 17β-HSD10 inhibitors and their in vitro and in vivo evaluation” (Eur J Med Chem, 2023).

Assays:
[1] = PBS buffer - Octanol distribution coefficient, logD of the compound at pH 7.4 by UHPLC-DAD-MS analysis; assay type: physicochemical
Summary of the method: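 Compound (0.25 mg) was put into 500 μL of a 1:1 water–octanol (logP) or PBS pH 7.4–octanol (logD) mixture. Samples were shaken 30 min and centrifuged 10 min at 10,000 rcf. Each phase was quantified by UHPLC-DAD-MS against calibration lines.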

[2] = target: T1, 3-hydroxyacyl-CoA dehydrogenase type-2 (Homo sapiens) (UniProt Q99714); test: Inhibition of recombinant 17beta-HSD10 (unknown origin) expressed in Escherichia coli BL21 (DE3) assessed as residual activity at 10 uM using acetoacetyl-CoA as substrate by SAAC method relative to control
T1 sequence (whole entry): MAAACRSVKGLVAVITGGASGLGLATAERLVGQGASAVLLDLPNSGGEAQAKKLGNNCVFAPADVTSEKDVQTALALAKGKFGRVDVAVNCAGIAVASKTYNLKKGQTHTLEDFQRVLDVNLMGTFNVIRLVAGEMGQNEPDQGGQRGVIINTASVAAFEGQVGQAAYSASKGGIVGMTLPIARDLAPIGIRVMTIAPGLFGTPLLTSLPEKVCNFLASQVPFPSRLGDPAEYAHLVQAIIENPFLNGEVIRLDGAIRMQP
Summary of the method: (§1)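 Recombinant 17β-HSD10 from E. coli BL21(DE3), 0.15 μg, was mixed with 320 μmol/L NADH in Tris-HCl pH 7.4 assay buffer. It was preincubated 5 min at 37 °C with 1 or 10 μM inhibitor or vehicle, then 320 μmol/L acetoacetyl-CoA was added. A340 was followed for 5 min. Residual activity is % of control, triplicate mean ± SD, with t-test versus control.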

[3] = target: T1, 3-hydroxyacyl-CoA dehydrogenase type-2 (Homo sapiens); test: Inhibition of recombinant 17beta-HSD10 (unknown origin) expressed in Escherichia coli BL21 (DE3) assessed as residual activity at 1 uM using acetoacetyl-CoA as substrate by SAAC method relative to control; summary of the method: as §1
[4] = target: T2, Citrate synthase, mitochondrial (Sus scrofa) (UniProt P00889); test: Inhibition of pig brain mitochondrial citrate synthase assessed as activity at 50 uM by DTNB method (reference value: 100 + /- 5.5%); set-up: scale not given: the % may be the effect or the level left; details: Mitochondria
T2 sequence (whole entry): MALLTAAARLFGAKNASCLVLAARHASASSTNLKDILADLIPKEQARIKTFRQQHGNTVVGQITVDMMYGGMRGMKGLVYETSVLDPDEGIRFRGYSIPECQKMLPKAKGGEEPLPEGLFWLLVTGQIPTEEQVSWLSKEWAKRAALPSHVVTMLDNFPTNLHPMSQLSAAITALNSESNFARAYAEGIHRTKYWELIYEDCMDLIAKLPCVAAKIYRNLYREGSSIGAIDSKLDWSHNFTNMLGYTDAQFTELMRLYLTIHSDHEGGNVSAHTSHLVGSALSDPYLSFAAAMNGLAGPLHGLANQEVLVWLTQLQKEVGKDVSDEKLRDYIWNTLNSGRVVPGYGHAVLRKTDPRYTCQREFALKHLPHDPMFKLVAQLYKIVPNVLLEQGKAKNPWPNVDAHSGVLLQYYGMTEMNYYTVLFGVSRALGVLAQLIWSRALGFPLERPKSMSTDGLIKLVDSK

[5] = target: T3, Amine oxidase [flavin-containing] A (Sus scrofa, UniProt Q6Q2J0); test: Inhibition of pig brain mitochondrial MAO-A using [3H]5-HT as substrate incubated for 60 mins by liquid scintillation counting analysis; assay type: mitochondria, Mitochondria
T3 sequence (Q6Q2J0 whole entry): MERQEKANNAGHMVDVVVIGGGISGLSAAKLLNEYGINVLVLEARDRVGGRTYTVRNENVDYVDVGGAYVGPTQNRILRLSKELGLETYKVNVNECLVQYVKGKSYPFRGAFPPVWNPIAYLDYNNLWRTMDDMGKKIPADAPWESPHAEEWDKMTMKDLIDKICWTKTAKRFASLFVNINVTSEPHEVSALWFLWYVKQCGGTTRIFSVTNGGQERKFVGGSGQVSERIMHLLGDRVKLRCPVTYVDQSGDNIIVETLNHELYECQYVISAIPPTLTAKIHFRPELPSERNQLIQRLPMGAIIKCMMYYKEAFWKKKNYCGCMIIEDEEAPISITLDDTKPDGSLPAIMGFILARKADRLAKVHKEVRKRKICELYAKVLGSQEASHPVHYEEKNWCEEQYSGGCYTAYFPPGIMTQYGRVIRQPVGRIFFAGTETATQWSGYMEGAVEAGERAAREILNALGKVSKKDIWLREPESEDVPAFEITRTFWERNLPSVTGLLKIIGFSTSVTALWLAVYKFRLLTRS
Summary of the method: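 Pig brain mitochondria were preincubated with drug at 5–7 concentrations (1–1000 μM) for 60 min at 37 °C. Radiolabelled substrate was then added: [3H]5-HT for MAO-A (20 min) or [14C]PEA for MAO-B (1 min). The aldehyde product was counted by liquid scintillation. IC50 came from four-parameter logistic fits; mean ± SE of ≥2 runs.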

[6] = Inhibition of complex II linked mitochondrial respiration in isolated pig brain mitochondria by O2k respirometry; set-up: species or system Sus scrofa
Summary of the method: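 Respirometry (Oxygraph-2k) of purified pig brain cortex mitochondria in state 3. Substrates were malate + pyruvate + ADP (Complex I) or ADP + rotenone + succinate (Complex II). One chamber was titrated with compound (10–20 concentrations, final 1.25–500 μM) and the other with DMSO; rates were expressed relative to DMSO. IC50 came from four-parameter logistic fits.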

HEK293 = test: Cytotoxicity against human HEK293 cells assessed as change in ATP level at 10 uM measured after 48 hrs by CellTiter-Glo assay; assay type: toxicity, cell-based; details: hek293, 48 h
Summary of the method: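 HEK293 or SH-SY5Y cells in DMEM with 10% FBS, 2 mM glutamine and NEAA were seeded at 7,500 cells per well and grown 24 h. They were then exposed to 1 or 10 μM compound (final 1% DMSO) for 48 h. ATP was read by CellTiter-Glo luminescence after CellTox Green, normalised to 1% DMSO and 100 μM valinomycin controls. At least two experiments in tetraplicate.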

[7] = Cmax in male albino Wistar rat plasma at 60 mg/kg, po measured upto 1440 mins by HPLC-MS analysis; assay type: ADME, organism-based
Summary of the method: (§2)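 Oral gavage via blunt needle into the stomach of male wild-type rats. Dose was 60 mg/kg from a 16 mM solution in 10% NMP, 25% Kolliphor EL and 65% saline. Rats were sacrificed at 15 time-points from 5 to 1440 min, 3 per point. Plasma and brain were analysed by HPLC-MS with non-compartmental analysis; values are mean ± SE of three.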

[8] = Cmax in male albino Wistar rat brain at 60 mg/kg, po measured upto 1440 mins by HPLC-MS analysis; assay type: ADME, organism-based; summary of the method: as §2
[9] = Tmax in male albino Wistar rat brain at 60 mg/kg, po measured upto 1440 mins by HPLC-MS analysis; assay type: ADME, organism-based; summary of the method: as §2
[10] = AUC (0 to 1440 mins) in male albino Wistar rat brain at 60 mg/kg, po measured upto 1440 mins by HPLC-MS analysis; assay type: ADME, organism-based; details: in vivo, 24 h; summary of the method: as §2
[11] = Permeability coefficient in male albino Wistar rat assessed as ratio of brain AUC to plasma AUC at 60 mg/kg, po measured upto 1440 mins by HPLC-MS analysis; assay type: ADME, organism-based; summary of the method: as §2

logD [1]	Activity [2] [%]	Activity [3] [%]	Activity [4] [%]	IC50 ([5]; read-out: IC50) [µM]	IC50 [6] [µM]	IC50 [5]	Cmax [7] [nM]	Cmax [8] [nM]	Tmax [9] [min]	AUC [10] [pmol·min]	Kp at 24 h [11]	Structure (SMILES)	Activity (HEK293)
5.06	13	39.8	92.7	79	98							COc1ccc2nc(NC(=O)Nc3ccc(O)c(C(F)(F)F)c3)sc2c1	Non-Toxic
3.34	38.3	50	94.4			Not Active						NC(=O)c1ccc2nc(NC(=O)Nc3ccc(O)c(Cl)c3)sc2c1	Non-Toxic
3.35	22	49.5	99.9	5.8	27		13.5	0.206	35	15749	0.011	CC(=O)Nc1ccc2nc(NC(=O)Nc3ccc(O)c(Cl)c3)sc2c1	Non-Toxic
0.75	17.5	50	100	85	260		6.85	0.154	40	20135	0.095	O=C(Nc1ccc(O)c(Cl)c1)Nc1nc2ccc(C(=O)O)cc2s1	Non-Toxic
